Screening results as filed in PubChem.
Most compounds without a hit are left out; they make up all but 3.8% or so of the library.
KCNQ1 inh – blocks the human KCNQ1 potassium channel. P51787. 1.3% of 310,000 active. B-score at 10 µM. AID 2642. CHO-K1 KCNQ1, FluxOR thallium flux fluorescence; stronger effect = higher value;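 active = compounds whose thallium flux B-score, printed positive for inhibition, exceeds three library SD while starting fluorescence stays within three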;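 also: channel opened by potassium depolarization with thallium stimulus after 20 min compound exposure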
KCNK9 block – blocks the human KCNK9 two-pore domain potassium channel; Q9NPC2; HEK293 KCNK9, FluxOR thallium flux fluorescence; stronger effect = lower value; B-score at 10 µM; 1.2% of 310,000 active; AID 488922;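 active = ratio B-score over 3 SD below the library mean, with starting fluorescence within 5 SD of its mean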;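 also: negative B-score means less thallium flux so channel inhibition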
hERG protect – compounds protecting human hERG from proarrhythmic drug block; Q12809; CHO-hERG, FluxOR thallium flux, dofetilide IC70 present; 0.51% of 310,000 active; activation (rescue from dofetilide block), less the hit threshold, % at 10 µM;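 active = activation above the mean of controls blocked by dofetilide plus 5 SD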;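 also: thallium influx through hERG after potassium depolarization seen as dye fluorescence rise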
KCNK3 inh – human KCNK3 channel inhibition, primary screen | O14649 | CHO-KCNK3 thallium flux, FluxOR fluorescence; stronger effect = lower value | B-score at 10 µM | 0.84% of 340,000 active | AID 602410;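 active = B-score under library mean minus 4 SD, starting fluorescence ratio at most library mean plus 5 SD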;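 also: more negative B-score means stronger inhibition of thallium flux through KCNK3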
Target sequence (O14649 whole entry, looked up): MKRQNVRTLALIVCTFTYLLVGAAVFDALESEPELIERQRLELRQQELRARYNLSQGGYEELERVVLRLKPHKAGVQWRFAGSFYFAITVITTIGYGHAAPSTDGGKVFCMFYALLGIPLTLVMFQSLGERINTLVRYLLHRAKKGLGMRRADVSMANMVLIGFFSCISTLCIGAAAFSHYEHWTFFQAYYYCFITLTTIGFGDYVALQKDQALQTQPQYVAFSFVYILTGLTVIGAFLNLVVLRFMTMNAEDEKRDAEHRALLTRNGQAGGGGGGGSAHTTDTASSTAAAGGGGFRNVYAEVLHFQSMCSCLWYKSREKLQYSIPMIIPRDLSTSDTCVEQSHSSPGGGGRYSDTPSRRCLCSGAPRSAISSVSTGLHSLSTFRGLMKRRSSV
KCNQ1 act – human KCNQ1 channel potentiation or activation | CHO-K1 KCNQ1, thallium flux FluxOR fluorescence; stronger effect = higher value | B-score at 10 µM | 0.35% of 310,000 active | AID 2648;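 active = fluorescence ratio B-score, a plate-corrected score, at least three library SD, with initial intensity B-score within 5 SD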
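Assay system: CHO-K1 cells stably expressing KCNQ1. Medium: assay buffer for compound exposure, DMSO matched across wells. Timing: 37 °C overnight plating, 90-min dark dye load, 20-min compound pretreatment. Signal: kinetic FluxOR fluorescence, 10 s baseline plus 110 s post-stimulus.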
Kir21 inh – Kir2.1 (mouse) channel inhibition | P35561 | HEK293-Kir2.1, FluxOR thallium flux fluorescence; stronger effect = lower value | B-score at 10 µM | 0.85% of 310,000 active;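 active = fluorescence ratio B-score at or below minus 3 SD of library scores, with starting-brightness B-score within 2 SD, cut at about -4.2 in these data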;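 also: channel flux triggered by added potassium and thallium sulfate stimulus; B-score of peak minus minimum fluorescence over baseline after thallium stimulus; more negative B-score means stronger Kir2.1 block with less thallium influx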
KCNK9 inh conf – confirmation of human KCNK9 potassium channel inhibitors; inhibition, % at 10 µM; 43% of 4,900 active; HEK293 KCNK9 cells, FluxOR thallium flux fluorescence; shares compounds with KCNK9 block;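 active = thallium signal inhibited by more than 5 SD of the compound-free buffer control wells, on both duplicate plates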;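 also: 0% = assay buffer control wells without compound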
Kir21 sel – selectivity of KCNK9 modulators against mouse Kir2.1 | 4% of 4,900 active | Kir2.1 cells, FluxOR thallium flux fluorescence | shares compounds with KCNK9 block | inhibition, % at 10 µM;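 active = thallium signal drop more than 5 SD beyond the mean of the no-compound control wells, seen in both duplicate plates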;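 also: signal is fluorescence rise after thallium addition divided by baseline fluorescence; plate controls were assay buffer only for no effect and full block by chlorpromazine control for full effect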
KCNK9 uninduced – second check of KCNK9 modulator effects in non-induced HEK293 cells. AID 492997. inhibition, % at 10 µM. shares compounds with KCNK9 block. 40% of 4,900 active. FluxOR thallium flux;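 active = thallium signal drop beyond 5 SD of the untreated control mean, on both duplicate plates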;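 also: plate controls were buffer only IC0 wells for no effect and SID17386958 at its maximal inhibitory level for full effect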
The depositor's hits bear a star.

How did CC(C)(C)[C@H]1C=C(C(=O)NCc2ccccc2)O[C@@H](OCCCCO)C1 do in these assays?
KCNQ1 inh: inactive; KCNK9 block: inactive; hERG protect: -4.0; KCNK3 inh: inactive; KCNQ1 act: inactive; Kir21 inh: -0.81; KCNK9 inh conf: inactive; Kir21 sel: inactive; KCNK9 uninduced: inactive

How did CCCn1nc(NC(=O)c2cccs2)c2cc3cc(OC)ccc3nc21 do in these assays?
KCNQ1 inh: inactive; KCNK9 block: -10.4*; hERG protect: -5.2; KCNK3 inh: inactive; KCNQ1 act: inactive; Kir21 inh: 0.32; KCNK9 inh conf: inactive; Kir21 sel: inactive; KCNK9 uninduced: inactive

Results for COc1ccccc1C1CCN(C(=O)c2cnn(-c3ccccc3)c2C)CC1 ?
KCNQ1 inh: inactive; KCNK9 block: inactive; hERG protect: -12.3; KCNK3 inh: inactive; KCNQ1 act: inactive; Kir21 inh: 0.19; KCNK9 inh conf: inactive; Kir21 sel: inactive; KCNK9 uninduced: inactive

Results for COc1ccc(CNC(=O)CN(C(=O)c2csnn2)c2cccc(C(C)=O)c2)cc1 ?
KCNQ1 inh: inactive; KCNK9 block: inactive; hERG protect: -3.6; KCNK3 inh: inactive; KCNQ1 act: inactive; Kir21 inh: -0.62

How did O=C(/C=C/c1ccccc1O)c1ccco1 do in these assays?
KCNQ1 inh: inactive; KCNK9 block: inactive; hERG protect: -1.0; KCNK3 inh: inactive; KCNQ1 act: inactive; Kir21 inh: -3.52

Results for c1ccc(CC2CCN(Cc3nc(-c4ccccc4)no3)CC2)cc1 ?
KCNQ1 inh: inactive; KCNK9 block: inactive; hERG protect: -12.2; KCNK3 inh: inactive; KCNQ1 act: inactive; Kir21 inh: -1.41; KCNK9 inh conf: inactive; Kir21 sel: inactive; KCNK9 uninduced: inactive

What do the screens show for `Cc1noc(C)c1CSc1nnc(-c2ccccc2)n1N`?
KCNQ1 inh: inactive; KCNK9 block: inactive; hERG protect: -7.8; KCNK3 inh: inactive; KCNQ1 act: inactive; Kir21 inh: -0.74

What do the screens show for `O=C(CCC(=O)N1CCOc2ccc(Cl)cc21)NCCCN1CCN(c2ccccc2F)CC1`?
KCNQ1 inh: inactive; KCNK9 block: inactive; hERG protect: -11.6; KCNK3 inh: inactive; KCNQ1 act: inactive; Kir21 inh: -1.99

How did CCC(C)NC(=O)CSc1nnc(-c2cc(OC)c(OC)c(OC)c2)c(-c2cc(OC)c(OC)c(OC)c2)n1 (stereo not drawn) do in these assays?
KCNQ1 inh: inactive; KCNK9 block: inactive; hERG protect: -2.4; KCNK3 inh: inactive; KCNQ1 act: inactive; Kir21 inh: -1.33

What do the screens show for `COc1ccc(CNCCS(=O)(=O)NCc2ccccc2)cc1`?
KCNK3 inh: inactive

How did CCOC(CCn1c(SCc2cccc([N+](=O)[O-])c2)nc2ccccc2c1=O)OCC do in these assays?
KCNQ1 inh: inactive; KCNK9 block: -14.8*; hERG protect: -6.0; KCNK3 inh: inactive; KCNQ1 act: inactive; Kir21 inh: 0.26; KCNK9 inh conf: 67.5%*; Kir21 sel: inactive; KCNK9 uninduced: 45.0%*

Results for N#Cc1ccccc1-c1ccccc1C(=O)N1CCCCC1 ?
KCNQ1 inh: inactive; KCNK9 block: -19.2*; hERG protect: -2.5; KCNK3 inh: inactive; KCNQ1 act: inactive; Kir21 inh: 0.5; KCNK9 inh conf: inactive; Kir21 sel: inactive; KCNK9 uninduced: inactive

How did CCOC(=O)c1ccccc1-n1nnnc1C do in these assays?
KCNQ1 inh: inactive; KCNK9 block: inactive; hERG protect: -7.4; KCNK3 inh: inactive; KCNQ1 act: inactive; Kir21 inh: 0.25

What do the screens show for `O=C(c1cccc(C(F)(F)F)c1)C1CCCN(Cc2ccc(OCCO)cc2)C1` (stereo not drawn)?
KCNQ1 inh: inactive; KCNK9 block: inactive; hERG protect: -5.9; KCNK3 inh: inactive; KCNQ1 act: inactive; Kir21 inh: 1.72

How did CCOC(=O)c1c(NC(=O)C2CCN(S(=O)(=O)c3cccs3)CC2)sc(C)c1C do in these assays?
KCNQ1 inh: inactive; KCNK9 block: inactive; hERG protect: -6.4; KCNK3 inh: inactive; KCNQ1 act: inactive; Kir21 inh: 0.35; KCNK9 inh conf: inactive; Kir21 sel: inactive; KCNK9 uninduced: inactive

What do the screens show for `O=C(/C=C/c1ccccc1)NC(NC(=S)Nc1cc(Cl)ccc1Cl)C(Cl)(Cl)Cl` (stereo not drawn)?
KCNQ1 inh: 11*; KCNK9 block: inactive; hERG protect: -10.8; KCNK3 inh: inactive; KCNQ1 act: inactive; Kir21 inh: 1.08; KCNK9 inh conf: inactive; Kir21 sel: inactive; KCNK9 uninduced: inactive

How did O=C(Nc1ccccc1)OC1CC2CC1C1CCCC21 (stereo not drawn) do in these assays?
KCNQ1 inh: inactive; KCNK9 block: inactive; hERG protect: -3.0; KCNK3 inh: inactive; KCNQ1 act: inactive; Kir21 inh: -2.02; KCNK9 inh conf: inactive; Kir21 sel: inactive; KCNK9 uninduced: inactive

Results for Cc1ccc(Cn2ccsc2=NC(=O)COC(=O)c2ccc(O)cc2O)cc1 ?
KCNQ1 inh: inactive; KCNK9 block: inactive; hERG protect: -5.0; KCNK3 inh: inactive; KCNQ1 act: inactive; Kir21 inh: -1.05

Results for COc1cccc(CNc2ccc(N3CCC(C)CC3)cc2)c1OC ?
KCNQ1 inh: inactive; KCNK9 block: inactive; hERG protect: -2.6; KCNK3 inh: inactive; KCNQ1 act: inactive; Kir21 inh: -2.51; KCNK9 inh conf: inactive; Kir21 sel: inactive; KCNK9 uninduced: inactive

Results for c1cnc2ccc(C(c3nnnn3C3CCCC3)N3CCN(c4nc5ccccc5s4)CC3)cc2c1 (stereo not drawn) ?
KCNQ1 inh: inactive; KCNK9 block: -9.16*; hERG protect: -7.9; KCNK3 inh: -9.1*; KCNQ1 act: inactive; Kir21 inh: 0.33; KCNK9 inh conf: inactive; Kir21 sel: inactive; KCNK9 uninduced: 40.0%*

What do the screens show for `COc1ccc(CNC(=O)CN(c2cc(C)cc(C)c2)S(=O)(=O)c2c(C)noc2C)cc1`?
KCNQ1 inh: inactive; KCNK9 block: -8.61*; hERG protect: -6.2; KCNK3 inh: inactive; KCNQ1 act: inactive; Kir21 inh: -1.99; KCNK9 inh conf: inactive; Kir21 sel: inactive; KCNK9 uninduced: inactive

What do the screens show for `C=CCc1ccccc1OCC(O)CN1CCN(CCN2C(=O)c3cccc4cccc(c34)C2=O)CC1` (stereo not drawn)?
KCNQ1 inh: inactive; KCNK9 block: inactive; hERG protect: -31.4; KCNK3 inh: inactive; KCNQ1 act: inactive; Kir21 inh: -2.17; KCNK9 inh conf: inactive; Kir21 sel: inactive; KCNK9 uninduced: inactive

How did O=C(CCNS(=O)(=O)c1ccccc1F)N1CCN(Cc2ccccc2)CC1 do in these assays?
KCNQ1 inh: inactive; KCNK9 block: inactive; hERG protect: -15.8; KCNK3 inh: inactive; KCNQ1 act: inactive; Kir21 inh: 2.43
